Laboratory results taken from ChEMBL document CHEMBL1124186, “Synthesis and evaluation of tylosin-related macrolides modified at the aldehyde function: a new series of orally effective antibiotics” (1988).
Values after ≈ are worked out from the molar mass of the structure shown.

Tests used:
Mus musculus [1] = test: Peripheral plasma levels in mice after oral administration of 50 mg/kg dose for 4 hr; format: functional, organism-based; set-up: dose 50 mg/kg
How it was run: (§1)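 Mice were given the compound orally and sampled for peripheral plasma at each time point. Plasma was assayed microbiologically against Micrococcus luteus seeded in Antibiotic Medium 1. Inhibition zone sizes were read, and concentrations were calculated from each compound's own standard curve. Each value is the mean of five mice per time point.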

Collinsella aerofaciens = test: In vitro antimicrobial activity against anaerobic bacteria eubacterium aerofaciens 1235; format: functional
[2] = In vitro antimicrobial activity against anaerobic bacteria peptostreptococcus intermedius 1264; format: functional
Enterococcus faecium = test: In vitro antimicrobial activity against Streptococcus faecium X66; format: functional, streptococcus fae-cium
Streptococcus pneumoniae [3] = test: In vivo effective dose against experimental infections in mice Strep. pneumoniae park when administered sc; format: functional
Staphylococcus aureus [4] = test: In vivo effective dose against experimental infections in mice Staphylococcus aureus X1 when administered orally; format: functional; details: po
Streptococcus pneumoniae [5] = test: In vivo effective dose against experimental infections in mice Strep. pneumoniae park when administered orally; format: functional; details: po
[6] = tested on: Peptoniphilus asaccharolyticus; test: In vitro antimicrobial activity against anaerobic bacteria peptococcus asaccharolyticus 1302; format: functional
Streptococcus [7] = test: In vitro antimicrobial activity against aerobic bacteria Streptococcus D 9960; format: functional
Mus musculus [8] = test: Peripheral plasma levels in mice after oral administration of 50 mg/kg dose for 1 hr; format: functional, organism-based; set-up: dose 50 mg/kg; how it was run: as §1
Rattus norvegicus [9] = test: Peripheral plasma levels in rats after oral administration of 100 mg/kg dose for 0.25 hr; format: functional, organism-based; set-up: dose 100 mg/kg
How it was run: (§2)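 Rats received 100 mg/kg orally and were sampled for peripheral plasma. Concentrations were measured by Micrococcus luteus agar-diffusion microbiological assay in Antibiotic Medium 1, with zone sizes converted using the standard curve for the appropriate compound. Each value is the average of three rats per time point.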

Mus musculus [10] = test: Peripheral plasma levels in mice after oral administration of 100 mg/kg dose for 4 hr; format: functional, organism-based; set-up: dose 100 mg/kg; how it was run: as §1
[11] = tested on: Fusobacterium necrophorum; test: In vitro antimicrobial activity against anaerobic bacteria usobacterium necrophorum 6054A; format: functional
Mus musculus [12] = test: Peripheral plasma levels in mice after oral administration of 50 mg/kg dose for 2 hr; format: functional, organism-based; set-up: dose 50 mg/kg; how it was run: as §1
[13] = tested on: Prevotella melaninogenica; test: In vitro antimicrobial activity against anaerobic bacteria bacteroides melaninogenicus 1856,; format: functional
Anaerococcus prevotii = test: In vitro antimicrobial activity against anaerobic bacteria peptococcus prevoti 1281; format: functional
Staphylococcus aureus [14] = test: In vitro antimicrobial activity against aerobic bacteria Staphylococcus aureus V140,; format: functional
Streptococcus pyogenes [15] = test: In vivo effective dose against experimental infections in rodent caused by Streptococcus pyogenes C203 when administered sc; format: functional
[16] = tested on: Peptostreptococcus anaerobius; test: In vitro antimicrobial activity against anaerobic bacteria eubacterium peptostreptococcus anaerobius 1428,; format: functional
Mus musculus [17] = test: Peripheral plasma levels in mice after oral administration of 100 mg/kg dose for 0.5 hr; format: functional, organism-based; set-up: dose 100 mg/kg; how it was run: as §1
Streptococcus [18] = test: In vitro antimicrobial activity against aerobic bacteria Streptococcus D 8043; format: functional
Staphylococcus aureus [19] = test: In vitro antimicrobial activity against aerobic bacteria Staphylococcus aureus X400; format: functional
Mus musculus [20] = test: Peripheral plasma levels in mice after oral administration of 100 mg/kg dose for 1 hr; format: functional, organism-based; set-up: dose 100 mg/kg; how it was run: as §1
Staphylococcus aureus [21] = test: In vitro antimicrobial activity against Staphylococcus aureus X1; format: functional
Staphylococcus aureus [22] = test: In vitro antimicrobial activity against aerobic bacteria Staphylococcus aureus 513E; format: functional
Streptococcus [23] = test: In vitro antimicrobial activity against aerobic bacteria Streptococcus B 14; format: functional
[24] = tested on: Prevotella melaninogenica; test: In vitro antimicrobial activity against anaerobic bacteria bacteroides melaninogenicus 2736; format: functional
Rattus norvegicus [25] = test: Peripheral plasma levels in rats after oral administration of 100 mg/kg dose for 0.5 hr; format: functional, organism-based; set-up: dose 100 mg/kg; how it was run: as §2
Haemophilus influenzae [26] = test: In vitro antimicrobial activity against aerobic bacteria Haemophilus influenzae 76; format: functional
Phocaeicola vulgatus = test: In vitro antimicrobial activity against anaerobic bacteria bacteroides vulgatus 1211; format: functional
[27] = tested on: Bacteroides thetaiotaomicron; test: In vitro antimicrobial activity against anaerobic bacteria bacteroides thetaiotaomicron 1438; format: functional
Staphylococcus aureus [28] = test: In vivo effective dose against experimental infections in mice Staphylococcus aureus X1 when administered sc; format: functional
Streptococcus pneumoniae [29] = test: In vitro antimicrobial activity against Streptococcus pneumoniae; format: functional
Mus musculus [30] = test: Peripheral plasma levels in mice after oral administration of 50 mg/kg dose for 0.25 hr; format: functional, organism-based; set-up: dose 50 mg/kg; how it was run: as §1
Mus musculus [31] = test: Peripheral plasma levels in mice after oral administration of 50 mg/kg dose for 0.5 hr; format: functional, organism-based; set-up: dose 50 mg/kg; how it was run: as §1
Haemophilus influenzae [32] = test: In vitro antimicrobial activity against Haemophilus influenzae.; format: functional
Rattus norvegicus [33] = test: Peripheral plasma levels in rats after oral administration of 100 mg/kg dose for 2 hr; format: functional, organism-based; set-up: dose 100 mg/kg; how it was run: as §2
[34] = tested on: Haemophilus parainfluenzae; test: In vitro antimicrobial activity against aerobic bacteria Haemophilus parainfluenzae 9796; format: functional
Mus musculus [35] = test: Peripheral plasma levels in mice after oral administration of 100 mg/kg dose for 0.25 hr; format: functional, organism-based; set-up: dose 100 mg/kg; how it was run: as §1
Chlamydia trachomatis = test: In vitro antimicrobial activity against chlamydia trachomatis.; format: functional
Streptococcus [36] = test: In vitro antimicrobial activity against aerobic bacteria Streptococcus B 5; format: functional
Clostridium perfringens = test: In vitro antimicrobial activity against anaerobic bacteria clostridium perfringens 81,; format: functional
Eikenella corrodens = test: In vitro antimicrobial activity against anaerobic bacteria bacteroides corrodens 1874; format: functional
[37] = tested on: Staphylococcus epidermidis; test: In vitro antimicrobial activity against aerobic bacteria Streptococcus epi 222; format: functional
Streptococcus pyogenes [38] = test: In vitro antimicrobial activity against Streptococcus pyogenes C203; format: functional
Haemophilus influenzae [39] = test: In vitro antimicrobial activity against aerobic bacteria Haemophilus influenzae 465; format: functional
Streptococcus pyogenes [40] = test: In vivo effective dose against experimental infections in rodent caused by Streptococcus pyogenes C203 when administered orally; format: functional; details: po
Rattus norvegicus [41] = test: Peripheral plasma levels in rats after oral administration of 100 mg/kg dose for 4 hr; format: functional, organism-based; set-up: dose 100 mg/kg; how it was run: as §2
Fusobacterium = test: In vitro antimicrobial activity against anaerobic bacteria fusobacterium symbiosum 1470; format: functional
Staphylococcus aureus [42] = test: In vitro antimicrobial activity against aerobic bacteria Staphylococcus aureus V135; format: functional
Cutibacterium acnes = test: In vitro antimicrobial activity against anaerobic bacteria propionibacterium acnes 79; format: functional
Bacteroides fragilis [43] = test: In vitro antimicrobial activity against anaerobic bacteria bacteroides fragilis 1877; format: functional
[44] = tested on: Staphylococcus epidermidis; test: In vitro antimicrobial activity against Staphylococcus epidermidis EPI1; format: functional
Bacteroides fragilis [45] = test: In vitro antimicrobial activity against anaerobic bacteria bacteroides fragilis 1936B,; format: functional
Mus musculus [46] = test: Peripheral plasma levels in mice after oral administration of 100 mg/kg dose for 2 hr; format: functional, organism-based; set-up: dose 100 mg/kg; how it was run: as §1
Staphylococcus aureus [47] = test: In vitro antimicrobial activity against aerobic bacteria Staphylococcus aureus V41; format: functional
Rattus norvegicus [48] = test: Peripheral plasma levels in rats after oral administration of 100 mg/kg dose for 1 hr; format: functional, organism-based; set-up: dose 100 mg/kg; how it was run: as §2
Haemophilus influenzae [49] = test: In vitro antimicrobial activity against aerobic bacteria Haemophilus influenzae MX366,; format: functional
Bacteroides fragilis [50] = test: In vitro antimicrobial activity against anaerobic bacteria bacteroides fragilis 111; format: functional
[51] = tested on: Staphylococcus epidermidis; test: In vitro antimicrobial activity against aerobic bacteria Streptococcus epi 270; format: functional
Clostridioides difficile = test: In vitro antimicrobial activity against anaerobic bacteria Clostridium difficile 2994; format: functional
Clostridium septicum = test: In vitro antimicrobial activity against anaerobic bacteria clostridium septicum 1128; format: functional
Streptococcus [52] = test: In vitro antimicrobial activity against aerobic bacteria Streptococcus D 2041; format: functional
Streptococcus pneumoniae [53] = test: In vitro antimicrobial activity against aerobic bacteria Streptococcus pneumoniae B1-438; format: functional, streptococcus pneum

CC[C@H]1OC(=O)C[C@@H](O)[C@H](C)[C@@H](O[C@@H]2O[C@H](C)[C@@H](O)[C@H](N(C)C)[C@H]2O)[C@@H](CCCl)C[C@@H](C)C(=O)/C=C/C(C)=C/[C@@H]1CO[C@@H]1O[C@H](C)[C@@H](O)[C@@H](OC)[C@H]1OC
Concentration (Mus musculus [1]): < 0.1 µg/mL | MIC (Collinsella aerofaciens): 4 µg/mL (≈ 5.05 µM) | MIC [2]: 2 µg/mL (≈ 2.52 µM) | MIC (Enterococcus faecium): 8 µg/mL (≈ 10.1 µM) | ED50 (Streptococcus pneumoniae [3]): > 20 mg/kg | ED50 (Staphylococcus aureus [4]): 9 mg/kg | ED50 (Streptococcus pneumoniae [5]): > 50 mg/kg | MIC [6]: 2 µg/mL (≈ 2.52 µM) | MIC (Streptococcus [7]): 8 µg/mL (≈ 10.1 µM) | Concentration (Mus musculus [8]): 0.3 µg/mL | Concentration (Rattus norvegicus [9]): 5.4 µg/mL | Concentration (Mus musculus [10]): 0.3 µg/mL | MIC [11]: 8 µg/mL (≈ 10.1 µM) | Concentration (Mus musculus [12]): 0.4 µg/mL | MIC [13]: 1 µg/mL (≈ 1.26 µM) | MIC (Anaerococcus prevotii): 1 µg/mL (≈ 1.26 µM) | MIC (Staphylococcus aureus [14]): 0.25 µg/mL (≈ 0.315 µM) | ED50 (Streptococcus pyogenes [15]): 0.7 mg/kg | MIC [16]: < 0.5 µg/mL | Concentration (Mus musculus [17]): 6.4 µg/mL | MIC (Streptococcus [18]): 4 µg/mL (≈ 5.05 µM) | MIC (Staphylococcus aureus [19]): 0.12 µg/mL (≈ 0.151 µM) | Concentration (Mus musculus [20]): 2.8 µg/mL | MIC (Staphylococcus aureus [21]): 0.25 µg/mL (≈ 0.315 µM) | MIC (Staphylococcus aureus [22]): 0.12 µg/mL (≈ 0.151 µM) | MIC (Streptococcus [23]): 64 µg/mL (≈ 80.8 µM) | MIC [24]: 2 µg/mL (≈ 2.52 µM) | Concentration (Rattus norvegicus [25]): 8.8 µg/mL | MIC (Haemophilus influenzae [26]): 16 µg/mL (≈ 20.2 µM) | MIC (Phocaeicola vulgatus): 1 µg/mL (≈ 1.26 µM) | MIC [27]: 2 µg/mL (≈ 2.52 µM) | ED50 (Staphylococcus aureus [28]): 1.8 mg/kg | MIC (Streptococcus pneumoniae [29]): 1 µg/mL (≈ 1.26 µM) | Concentration (Mus musculus [30]): 0.3 µg/mL | Concentration (Mus musculus [31]): 0.4 µg/mL | MIC (Haemophilus influenzae [32]): 16 µg/mL (≈ 20.2 µM) | Concentration (Rattus norvegicus [33]): 12.7 µg/mL | MIC [34]: 32 µg/mL (≈ 40.4 µM) | Concentration (Mus musculus [35]): 8.4 µg/mL | MIC (Chlamydia trachomatis): 0.25 µg/mL (≈ 0.315 µM) | MIC (Streptococcus [36]): > 128 µg/mL | MIC (Clostridium perfringens): < 0.5 µg/mL | MIC (Eikenella corrodens): 2 µg/mL (≈ 2.52 µM) | MIC [37]: 0.6 µg/mL (≈ 0.757 µM) | MIC (Streptococcus pyogenes [38]): 0.25 µg/mL (≈ 0.315 µM) | MIC (Haemophilus influenzae [39]): 16 µg/mL (≈ 20.2 µM) | ED50 (Streptococcus pyogenes [40]): 5 mg/kg | Concentration (Rattus norvegicus [41]): 7.7 µg/mL | MIC (Fusobacterium): 2 µg/mL (≈ 2.52 µM) | MIC (Staphylococcus aureus [42]): 0.25 µg/mL (≈ 0.315 µM) | MIC (Cutibacterium acnes): 16 µg/mL (≈ 20.2 µM) | MIC (Bacteroides fragilis [43]): 2 µg/mL (≈ 2.52 µM) | MIC [44]: 0.12 µg/mL (≈ 0.151 µM) | MIC (Bacteroides fragilis [45]): 2 µg/mL (≈ 2.52 µM) | Concentration (Mus musculus [46]): 1.5 µg/mL | MIC (Staphylococcus aureus [47]): 0.12 µg/mL (≈ 0.151 µM) | Concentration (Rattus norvegicus [48]): 9.4 µg/mL | MIC (Haemophilus influenzae [49]): 16 µg/mL (≈ 20.2 µM) | MIC (Bacteroides fragilis [50]): 2 µg/mL (≈ 2.52 µM) | MIC [51]: > 128 µg/mL | MIC (Clostridioides difficile): < 0.5 µg/mL | MIC (Clostridium septicum): < 0.5 µg/mL | MIC (Streptococcus [52]): 16 µg/mL (≈ 20.2 µM) | MIC (Streptococcus pneumoniae [53]): > 128 µg/mL
